Active and inactive are the calls of the source.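 Rule for the calls: active = compounds lowering cell ATP light, with fitted IC50 at most twice the top tested dose; inconclusive = flat curve losing 30 to 70% signal, or poor fit; inactive = the rest.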
System: not listed separately
Assay: mammalian cell viability loss in HeLa – CellTiter-Glo luminescence, dry powder, set 3, cytotoxicity control for pyoverdine/PvdQ inhibitor project, dose response (AID 623987)
Conditions: HeLa viability, CellTiter-Glo ATP luminescence; at 120 µM (top of the series)
Procedure, shortened: (§1)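 Test system: HeLa cells; amount: 2,500 HeLa cells per well; schedule: cells grown 24 h at 37 °C before dosing, 48 h compound exposure; buffer or medium: phenol red-free DMEM with 10% fetal bovine serum; technique: CellTiter-Glo luminescence measuring cellular ATP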

Structure (SMILES) | activity change, negative = toxicity
N#CC(c1ccc(Cl)cc1)c1cccc(Cl)n1 (stereo not given) | 3.78% (inactive)
COCCOCCC(C#N)c1ccc(F)cc1 (stereo not given) | 5.01% (inactive)
COCCNC(C#N)c1ccc(Cl)cc1 (stereo not given) | -1.45% (inactive)
N#CC(c1ccc(F)cc1)c1cccc(C(F)(F)F)n1 (stereo not given) | 5.55% (inactive)
CCCCC(C#N)c1ccc(F)cn1 (stereo not given) | 1.98% (inactive)
CN(C)CCCC(C#N)c1ccc(Cl)cc1 (stereo not given) | 6.74% (inactive)
N#CC(c1ccc(Cl)cc1)c1ccccn1 (stereo not given) | 0.002% (inactive)
CCCCC(C#N)c1ccc(F)cc1 (stereo not given) | -1.79% (inactive)
N#CC(c1ccc(Cl)cc1)N1CCCC1 (stereo not given) | 24% (inactive)
CCCCC(C#N)c1ccc(Cl)cc1 (stereo not given) | 7.6% (inactive)
N#CC(c1ccc(Cl)cc1)c1cccc(C(F)(F)F)n1 (stereo not given) | 4.48% (inactive)
CCCCC(C#N)c1ccc(Cl)cn1 (stereo not given) | 13.2% (inactive)
Clc1ccc(C(c2cccc(Cl)n2)c2nn[nH]n2)cc1 (stereo not given) | 1.4% (inactive)
N#Cc1cccc(C(C#N)c2ccc(F)cc2)n1 (stereo not given) | -2.4% (inactive)
CCCCC(c1ccc(Cl)cc1)c1nn[nH]n1 (stereo not given) | 9.15% (inactive)
COCCC(C#N)c1ccc(F)cc1 (stereo not given) | 4.64% (inactive)

System: HeLa viability, CellTiter-Glo ATP luminescence
Assay: as above
Conditions: not given
Procedure, shortened: as §1

Structure (SMILES) | IC50
CCCCC(C#N)c1ccccn1 (stereo not given) | > 240 µM (inactive)
COCCOCCC(C#N)c1ccc(Cl)cc1 (stereo not given) | > 240 µM (inactive)
N#CC(c1ccc(Cl)cc1)c1ncccc1Cl (stereo not given) | > 240 µM (inactive)
CN(C)CCCC(C#N)c1ccc(F)cc1 (stereo not given) | > 240 µM (inactive)
N#CC(c1ccc(C(F)(F)F)c(Cl)n1)c1ccccc1OC(F)(F)F (stereo not given) | > 240 µM (inactive)
COCCC(C#N)c1ccc(Cl)cc1 (stereo not given) | 94.2 µM
N#CC1c2ccc(Cl)cc2CCc2cccnc21 (stereo not given) | > 240 µM (inactive)
N#CC(c1ccc(F)cc1)c1cccc(Cl)n1 (stereo not given) | > 240 µM (inactive)
N#CC(c1cccc(C(F)(F)F)n1)c1ccc(Cl)cc1F (stereo not given) | > 240 µM (inactive)

— PubChem BioAssay AID623987 (Broad Institute, 2012)
